Measurements as given in ChEMBL document CHEMBL1136726, “Synthesis and characterization of iodine-123 labeled 2beta-carbomethoxy-3beta-(4'-((Z)-2-iodoethenyl)phenyl)nortropane. A ligand for in vivo imaging of serotonin transporters by single-photon-emission tomography” (J Med Chem, 2003).

How the values were obtained:
Rattus norvegicus [1] = assay: Distribution of radioactivity in rat thyroid 30 min after intravenous administration of iodine labeled compound; assay type: ADME, organism-based, Thyroid gland; details: in vivo, 0.5 h
Procedure, shortened: (§1)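 Tail-vein injection of [123I]ZIENT (10 μCi in 0.2 mL 10% EtOH/0.9% NaCl, then 0.4 mL saline flush) into ketamine-anaesthetised male Sprague–Dawley rats (225–300 g). Animals were killed by cardiac excision at set times. Organs were excised, rinsed, blotted, weighed and gamma-counted. % dose/g was calculated against diluted aliquots of injectate. Mean ± SE, n=4–5.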

Rattus norvegicus [2] = assay: Distribution of radioactivity in rat liver 30 min after intravenous administration of iodine labeled compound; assay type: ADME, organism-based; details: in vivo, 0.5 h; procedure, shortened: as §1
Rattus norvegicus [3] = assay: Distribution of radioactivity in rat liver 5 min after intravenous administration of iodine labeled compound; assay type: ADME, organism-based; details: in vivo; procedure, shortened: as §1
Rattus norvegicus [4] = assay: Ratio of distribution of radioactivity in rat brain region prefrontal cortex and cerebellum 60 min after intravenous administration of iodine labeled compound in presence of reboxetine blocker in study 2; assay type: ADME, organism-based; details: in vivo, 1 h
Rattus norvegicus [5] = assay: Distribution of radioactivity in rat brain cerebellum 120 min after intravenous administration of iodine labeled compound; assay type: ADME, organism-based; details: in vivo, 2 h
Procedure, shortened: (§2)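 Male Sprague–Dawley rats (225–300 g) under ketamine received 10 µCi radioligand iv (tail vein) in 10% EtOH/saline. Hypothalamus, prefrontal cortex, striatum, pons and cerebellum were dissected, weighed and gamma-counted. % injected dose/g was taken from decay-corrected counts versus diluted dose. Mean ± SE and range, n=5 (5, 30 min) or 4 (60, 120 min).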

Rattus norvegicus [6] = assay: Distribution of radioactivity in rat brain prefrontal cortex 5 min after intravenous administration of iodine labeled compound; assay type: ADME, organism-based; details: in vivo; procedure, shortened: as §2
[7] = target: Sodium-dependent dopamine transporter (Homo sapiens, UniProt Q01959); assay: In vitro competitive binding versus [N-methyl-3H]WIN-35428 in murine kidney cells transfected with cDNA for human dopamine transporter (DAT); assay type: cell-based
Rattus norvegicus [8] = assay: Distribution of radioactivity in rat brain 120 min after intravenous administration of iodine labeled compound; assay type: ADME, organism-based; details: in vivo, 2 h
Rattus norvegicus [9] = assay: Distribution of radioactivity in rat testis 120 min after intravenous administration of iodine labeled compound; assay type: ADME, organism-based; details: in vivo, 2 h; procedure, shortened: as §1
Rattus norvegicus [10] = assay: Distribution of radioactivity in rat lung 5 min after intravenous administration of iodine labeled compound; assay type: ADME, organism-based; details: in vivo; procedure, shortened: as §1
Rattus norvegicus [11] = assay: Distribution of radioactivity in rat brain region cerebellum 60 min after intravenous administration of iodine labeled compound in presence of reboxetine blocker in study 2; assay type: ADME, organism-based; details: in vivo, 1 h
Procedure, shortened: (§3)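 Male Sprague–Dawley rats (250–300 g), ketamine-anesthetized. Blocker (2 mg/kg) or none was given iv 15 min before tail-vein radioligand (10 µCi in 0.2 mL 10% EtOH/saline). Rats were killed at 60 min with im pentobarbital. Brain regions were dissected, weighed and gamma-counted. % dose/g was taken from decay-corrected, background-subtracted counts versus the injected dose.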

Rattus norvegicus [12] = assay: Distribution of radioactivity in rat lung 60 min after intravenous administration of iodine labeled compound; assay type: ADME, organism-based; details: in vivo, 1 h; procedure, shortened: as §1
Rattus norvegicus [13] = assay: Distribution of radioactivity in rat brain prefrontal cortex 120 min after intravenous administration of iodine labeled compound; assay type: ADME, organism-based; details: in vivo, 2 h; procedure, shortened: as §2
Rattus norvegicus [14] = assay: Distribution of radioactivity in rat blood 60 min after intravenous administration of iodine labeled compound; assay type: ADME, organism-based; details: in vivo, 1 h
Procedure, shortened: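 Male Sprague–Dawley rats (225–300 g) under ketamine received 10 µCi radioligand in 0.2 mL 10% EtOH/0.9% NaCl via tail vein, then a saline flush. Killed by cardiac excision at set times. Organs were excised, weighed and gamma-counted. % dose/g was taken against diluted injectate. Mean ± SE and range, n=4 (5 min) or 5 (30–120 min).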

Rattus norvegicus [15] = assay: Ratio of distribution of radioactivity in rat brain region pons and cerebellum 60 min after intravenous administration of iodine labeled compound in absence of blocker in study 1; assay type: ADME, organism-based; details: in vivo, 1 h
[16] = target: Sodium-dependent noradrenaline transporter (Homo sapiens, UniProt P23975); assay: In vitro competitive binding versus [3H]- […] in murine kidney cells transfected with cDNA for human norepinephrine transporter (NET); assay type: cell-based
Rattus norvegicus [17] = assay: Distribution of radioactivity in rat kidney 5 min after intravenous administration of iodine labeled compound; assay type: ADME, organism-based; details: in vivo; procedure, shortened: as §1
Rattus norvegicus [18] = assay: Ratio of distribution of radioactivity in rat brain region hypothalamus and cerebellum 60 min after intravenous administration of iodine labeled compound in presence of reboxetine blocker in study 2; assay type: ADME, organism-based; details: in vivo, 1 h
Rattus norvegicus [19] = assay: Distribution of radioactivity in rat brain region prefrontal cortex 60 min after intravenous administration of iodine labeled compound in absence of blocker in study 1; assay type: ADME, organism-based; details: in vivo, 1 h; procedure, shortened: as §3
Rattus norvegicus [20] = assay: Distribution of radioactivity in rat brain region hypothalamus 60 min after intravenous administration of iodine labeled compound in presence of reboxetine blocker in study 2; assay type: ADME, organism-based; details: in vivo, 1 h; procedure, shortened: as §3
Rattus norvegicus [21] = assay: Distribution of radioactivity in rat brain region prefrontal cortex 60 min after intravenous administration of iodine labeled compound in presence of reboxetine blocker in study 2; assay type: ADME, organism-based; details: in vivo, 1 h; procedure, shortened: as §3
Rattus norvegicus [22] = assay: Distribution of radioactivity in rat brain hypothalamus 60 min after intravenous administration of iodine labeled compound; assay type: ADME, organism-based; details: in vivo, 1 h; procedure, shortened: as §2
Rattus norvegicus [23] = assay: Distribution of radioactivity in rat brain region frontal cortex 60 min after intravenous administration of iodine labeled compound in presence of reboxetine blocker in study 2; assay type: ADME, organism-based; details: in vivo, 1 h; procedure, shortened: as §3
Rattus norvegicus [24] = assay: Distribution of radioactivity in rat brain region prefrontal cortex 60 min after intravenous administration of iodine labeled compound in presence of fluvoxamine blocker in study 1; assay type: ADME, organism-based; details: in vivo, 1 h; procedure, shortened: as §3
Rattus norvegicus [25] = assay: Distribution of radioactivity in rat brain hypothalamus 30 min after intravenous administration of iodine labeled compound; assay type: ADME, organism-based; details: in vivo, 0.5 h; procedure, shortened: as §2

Sequence of Sodium-dependent dopamine transporter (Q01959 whole entry): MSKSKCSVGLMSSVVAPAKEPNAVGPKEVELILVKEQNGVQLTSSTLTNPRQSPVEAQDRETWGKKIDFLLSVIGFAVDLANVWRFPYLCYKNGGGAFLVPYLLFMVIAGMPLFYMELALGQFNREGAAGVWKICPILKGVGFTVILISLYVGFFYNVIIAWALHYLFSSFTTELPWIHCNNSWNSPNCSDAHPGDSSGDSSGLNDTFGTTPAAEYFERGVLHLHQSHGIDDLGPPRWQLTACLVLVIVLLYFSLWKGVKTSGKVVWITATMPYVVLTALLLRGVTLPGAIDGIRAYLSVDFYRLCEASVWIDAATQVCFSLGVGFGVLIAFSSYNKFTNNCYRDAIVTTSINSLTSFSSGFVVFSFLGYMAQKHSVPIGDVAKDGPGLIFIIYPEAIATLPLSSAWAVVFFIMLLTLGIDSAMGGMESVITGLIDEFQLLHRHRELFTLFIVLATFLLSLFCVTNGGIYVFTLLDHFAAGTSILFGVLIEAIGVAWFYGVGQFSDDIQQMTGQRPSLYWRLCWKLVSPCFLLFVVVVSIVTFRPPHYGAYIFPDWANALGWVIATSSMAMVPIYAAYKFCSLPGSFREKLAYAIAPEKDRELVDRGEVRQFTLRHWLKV
Sequence of Sodium-dependent noradrenaline transporter (P23975 whole entry): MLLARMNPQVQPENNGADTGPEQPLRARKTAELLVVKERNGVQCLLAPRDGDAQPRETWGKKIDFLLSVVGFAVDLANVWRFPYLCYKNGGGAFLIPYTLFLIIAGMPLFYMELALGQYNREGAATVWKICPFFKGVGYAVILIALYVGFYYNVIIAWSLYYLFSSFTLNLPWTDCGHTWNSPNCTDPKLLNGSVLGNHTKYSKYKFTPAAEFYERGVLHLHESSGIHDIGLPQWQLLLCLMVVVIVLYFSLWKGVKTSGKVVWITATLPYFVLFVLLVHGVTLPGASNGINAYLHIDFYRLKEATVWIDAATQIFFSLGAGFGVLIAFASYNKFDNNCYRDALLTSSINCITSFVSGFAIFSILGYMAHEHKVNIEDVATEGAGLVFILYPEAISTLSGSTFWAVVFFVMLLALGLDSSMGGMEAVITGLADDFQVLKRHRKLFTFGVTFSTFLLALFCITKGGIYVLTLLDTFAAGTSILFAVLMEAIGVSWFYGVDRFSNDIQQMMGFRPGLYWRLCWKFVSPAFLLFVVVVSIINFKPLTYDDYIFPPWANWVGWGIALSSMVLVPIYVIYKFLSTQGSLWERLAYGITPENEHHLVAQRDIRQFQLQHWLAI

Q: What does the source list for `COC(=O)[C@@H]1C2CCC(C[C@@H]1c1ccc(/C=C\I)cc1)N2` (stereo not given in full)?
A: Distribution (dose/g) (Rattus norvegicus [1]): 0.49%; Distribution (dose/g) (Rattus norvegicus [2]): 0.31%; Distribution (dose/g) (Rattus norvegicus [3]): 0.38%; Distribution (dose/g) (Rattus norvegicus [4]): 3.07%; Distribution (dose/g) (Rattus norvegicus [5]): 0.12%; Distribution (dose/g) (Rattus norvegicus [6]): 0.77%; Ki [7]: 3.47 nM; Distribution (dose/g) (Rattus norvegicus [8]): 0.39%; Distribution (dose/g) (Rattus norvegicus [9]): 0.31%; Distribution (dose/g) (Rattus norvegicus [10]): 4.96%; Distribution (dose/g) (Rattus norvegicus [11]): 0.23%; Distribution (dose/g) (Rattus norvegicus [12]): 1.41%; Distribution (dose/g) (Rattus norvegicus [13]): 0.49%; Distribution (dose/g) (Rattus norvegicus [14]): 0.37%; Distribution (dose/g) (Rattus norvegicus [15]): 2.58%; Ki [16]: 24 nM; Distribution (dose/g) (Rattus norvegicus [17]): 1.13%; Distribution (dose/g) (Rattus norvegicus [18]): 2.83%; Distribution (dose/g) (Rattus norvegicus [19]): 0.93%; Distribution (dose/g) (Rattus norvegicus [20]): 0.65%; Distribution (dose/g) (Rattus norvegicus [21]): 0.69%; Distribution (dose/g) (Rattus norvegicus [22]): 0.77%; Distribution (dose/g) (Rattus norvegicus [23]): 0.63%; Distribution (dose/g) (Rattus norvegicus [24]): 0.28%; Distribution (dose/g) (Rattus norvegicus [25]): 0.76%
